Converted amounts (≈) assume the structure as drawn. Where only a bound is given, the exact number is not on record here.

What all share (type): functional
Experiment [1] concerns Pasteurella multocida. Nature of the experiment: Minimum inhibitory concentration against Pasteurella multocida. Put shortly:
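P. multocida strain 59A0067 (turkey origin), grown overnight on BHI plates; colonies in saline at OD625 0.09 (0.5 McFarland), diluted 1:100 in BHI broth. Two-fold serial dilutions in BHI microdilution, about 5×10⁵ cfu/mL final, 37 °C for 18 h. MIC is the lowest concentration with A600 ≤ 0.025.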

In experiment [2] the test system is Mus musculus. Nature of the experiment: In vivo effective dose against Pasteurella multocida infection in mouse. A digest of the protocol: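 Mice infected with P. multocida serotype 5A. Subcutaneous dosing 0.5 h post-infection at 5 to 80 mg/kg. ED50 calculated from the number of mice surviving four days after infection.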
In experiment [3] the test system is Escherichia coli. Nature of the experiment: Minimum inhibitory concentration against Escherichia coli.

One may read the MIC as the smallest concentration in the dilution series that meets the test's criterion for growth inhibition. What is called ED50 is the dose at which the effect has come halfway, by size or by number of responders. Lower therefore signals greater potency. With `C=C[C@@]1(O)[C@H](C)O[C@@H](O[C@H]2[C@H](C)[C@@H](O[C@@H]3O[C@H](C)C[C@H](N(C)C)[C@H]3O)[C@](C)(O)C[C@@H](C)CN[C@H](C)[C@@H](O)[C@](C)(O)[C@@H](CC)OC(=O)[C@@H]2C)C[C@@]1(C)OC`, the MIC is 0.2 µg/mL (≈ 0.263 µM) in experiment [1] and 1.56 µg/mL (≈ 2.05 µM) in experiment [3]. In experiment [2], this compound registered an ED50 of 66 mg/kg.

For `C=CC[C@@]1(O)[C@H](C)O[C@@H](O[C@H]2[C@H](C)[C@@H](O[C@@H]3O[C@H](C)C[C@H](N(C)C)[C@H]3O)[C@](C)(O)C[C@@H](C)CN[C@H](C)[C@@H](O)[C@](C)(O)[C@@H](CC)OC(=O)[C@@H]2C)C[C@@]1(C)OC`, the MIC in experiment [1] was less than 0.1 µg/mL; in experiment [3] it was 0.78 µg/mL (≈ 1.01 µM). In experiment [2], this compound yielded an ED50 of 58 mg/kg.

Regarding `CC[C@H]1OC(=O)[C@H](C)[C@@H](O[C@H]2C[C@@](C)(OC)[C@@](O)(C#CCN(C)C)[C@H](C)O2)[C@H](C)[C@@H](O[C@@H]2O[C@H](C)C[C@H](N(C)C)[C@H]2O)[C@](C)(O)C[C@@H](C)CN[C@H](C)[C@@H](O)[C@]1(C)O`, the results for the MIC in experiment [1] and in experiment [3] were 0.2 µg/mL (≈ 0.245 µM) and 1.56 µg/mL (≈ 1.91 µM), respectively. The same compound showed a 50% effective dose (ED50) in experiment [2] of 22 mg/kg.

As for `CC[C@H]1OC(=O)[C@H](C)[C@@H](O[C@H]2C[C@@](C)(OC)[C@](C)(O)[C@H](C)O2)[C@H](C)[C@@H](O[C@@H]2O[C@H](C)C[C@H](N(C)C)[C@H]2O)[C@](C)(O)C[C@@H](C)CN(C)[C@H](C)[C@@H](O)[C@]1(C)O`, the values for the MIC in experiment [1] and in experiment [3] were 0.1 µg/mL (≈ 0.131 µM) and 0.78 µg/mL (≈ 1.02 µM), respectively. Also, in experiment [2], the ED50 is 26 mg/kg.

The values above are taken from ChEMBL document CHEMBL1136530, “Synthesis, stereochemical assignment and biological activity of a novel series of C-4" modified aza-macrolides” (2003).
